From ChEMBL document CHEMBL1153063 (Bioorg Med Chem Lett, 2009)

Legend:
[1] = target: Neuronal acetylcholine receptor subunit alpha-7 (Rattus norvegicus, UniProt Q05941); experiment: Displacement of [125I]BTX from rat alpha7 nAChR expressed in rat GH4C1 cells; format: cell-based, GH4-C1
Outline: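 GH₄C₁ cell binding with [¹²⁵I]-BTX; six-point dose–response curve in triplicate, values averaged.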

[2] = target: Neuronal acetylcholine receptor subunit alpha-7 (Rattus norvegicus) (UniProt Q05941); experiment: Agonist activity at rat alpha7 nAChR expressed in Xenopus oocytes at 32 uM by two-electrode voltage clamp technique relative to nicotine; format: functional, cell-based; details: Oocyte
Chain of Neuronal acetylcholine receptor subunit alpha-7 (Rattus norvegicus) (Q05941 whole entry): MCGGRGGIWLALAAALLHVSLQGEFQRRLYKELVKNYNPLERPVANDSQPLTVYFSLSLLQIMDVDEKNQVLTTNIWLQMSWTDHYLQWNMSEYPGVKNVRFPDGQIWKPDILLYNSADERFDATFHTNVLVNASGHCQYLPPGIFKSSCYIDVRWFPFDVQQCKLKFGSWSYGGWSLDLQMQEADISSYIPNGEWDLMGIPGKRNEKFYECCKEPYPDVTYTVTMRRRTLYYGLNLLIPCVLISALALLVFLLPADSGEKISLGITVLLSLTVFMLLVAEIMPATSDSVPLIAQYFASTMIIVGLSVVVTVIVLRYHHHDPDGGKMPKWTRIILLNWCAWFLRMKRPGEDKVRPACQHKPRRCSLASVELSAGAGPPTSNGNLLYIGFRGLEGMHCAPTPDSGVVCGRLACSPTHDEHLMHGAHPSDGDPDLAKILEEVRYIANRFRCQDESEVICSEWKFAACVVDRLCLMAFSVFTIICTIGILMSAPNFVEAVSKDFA
Outline: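 Rat alpha7 nAChR cRNA (10–50 ng) injected into Xenopus oocytes defolliculated with collagenase (1.3 mg/mL, 3 h); oocytes kept in Barth's saline up to 2 weeks. Test compounds applied at 32 µM.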

[3] = target: Neuronal acetylcholine receptor; alpha4/beta2 (Rattus norvegicus, UniProt P09483+P12390); experiment: Displacement of L-[3H]Nicotine from alpha4beta2 nAChR in rat brain homogenate by rapid filtration method; format: tissue-based
Chain of Neuronal acetylcholine receptor; alpha4/beta2 (P09483 whole entry): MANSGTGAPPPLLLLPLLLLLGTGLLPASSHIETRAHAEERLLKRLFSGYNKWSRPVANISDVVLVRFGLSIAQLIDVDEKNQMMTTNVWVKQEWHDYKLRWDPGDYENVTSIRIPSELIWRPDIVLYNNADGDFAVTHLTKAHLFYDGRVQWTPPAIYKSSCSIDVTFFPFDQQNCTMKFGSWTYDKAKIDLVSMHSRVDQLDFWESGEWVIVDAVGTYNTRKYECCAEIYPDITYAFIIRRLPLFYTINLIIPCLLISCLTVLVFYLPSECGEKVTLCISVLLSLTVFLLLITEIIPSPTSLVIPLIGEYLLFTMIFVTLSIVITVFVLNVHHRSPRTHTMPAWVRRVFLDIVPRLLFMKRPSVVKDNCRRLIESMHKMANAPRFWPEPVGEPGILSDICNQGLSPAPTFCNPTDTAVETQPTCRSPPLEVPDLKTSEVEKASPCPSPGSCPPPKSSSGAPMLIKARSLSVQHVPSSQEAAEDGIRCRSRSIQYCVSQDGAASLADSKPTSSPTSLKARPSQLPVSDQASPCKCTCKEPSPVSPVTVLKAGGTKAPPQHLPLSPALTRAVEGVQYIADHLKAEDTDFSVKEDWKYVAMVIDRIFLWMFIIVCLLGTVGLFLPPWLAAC
Chain of Neuronal acetylcholine receptor; alpha4/beta2 (P12390 whole entry): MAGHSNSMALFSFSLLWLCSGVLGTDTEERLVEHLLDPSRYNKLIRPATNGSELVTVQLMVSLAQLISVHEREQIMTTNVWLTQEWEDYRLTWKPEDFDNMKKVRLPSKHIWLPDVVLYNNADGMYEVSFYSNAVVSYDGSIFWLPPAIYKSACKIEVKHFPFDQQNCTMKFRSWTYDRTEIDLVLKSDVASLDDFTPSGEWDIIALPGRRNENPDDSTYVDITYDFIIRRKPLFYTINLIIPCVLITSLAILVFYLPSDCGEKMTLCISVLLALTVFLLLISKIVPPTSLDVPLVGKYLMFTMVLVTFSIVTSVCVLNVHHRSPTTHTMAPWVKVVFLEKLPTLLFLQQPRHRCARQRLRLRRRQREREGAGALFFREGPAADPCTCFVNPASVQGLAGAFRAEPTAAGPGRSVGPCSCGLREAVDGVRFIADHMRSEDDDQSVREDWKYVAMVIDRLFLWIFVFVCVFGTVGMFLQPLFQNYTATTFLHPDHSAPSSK

[4] = target: Neuronal acetylcholine receptor subunit alpha-3 (Homo sapiens, UniProt P32297); experiment: Displacement of [3H]epibatidine from alpha3 nAChR in human IMR32 cells; format: cell-based, IMR-32
Chain of Neuronal acetylcholine receptor subunit alpha-3 (P32297 whole entry): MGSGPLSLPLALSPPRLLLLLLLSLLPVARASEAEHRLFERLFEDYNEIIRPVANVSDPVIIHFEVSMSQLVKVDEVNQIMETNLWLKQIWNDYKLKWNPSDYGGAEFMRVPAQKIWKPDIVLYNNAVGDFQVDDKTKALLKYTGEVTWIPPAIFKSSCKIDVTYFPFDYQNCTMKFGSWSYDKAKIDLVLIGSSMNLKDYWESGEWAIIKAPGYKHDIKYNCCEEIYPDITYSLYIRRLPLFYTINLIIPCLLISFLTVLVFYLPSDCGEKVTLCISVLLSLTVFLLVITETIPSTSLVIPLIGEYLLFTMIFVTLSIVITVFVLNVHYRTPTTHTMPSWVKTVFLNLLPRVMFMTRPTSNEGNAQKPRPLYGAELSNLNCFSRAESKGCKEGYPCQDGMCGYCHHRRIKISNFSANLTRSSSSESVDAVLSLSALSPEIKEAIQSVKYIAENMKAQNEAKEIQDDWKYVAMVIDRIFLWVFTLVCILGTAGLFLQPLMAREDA
Outline: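 IMR32 cell binding with [³H]-epibatidine; six-point dose–response curve in triplicate, values averaged.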

[5] = Octanol-aqueous buffer partition coefficient, log D at pH 7.4; format: physicochemical
[6] = Aqueous solubility of the compound; format: physicochemical; details: buffer
hERG (KCNH2) = hERG (KCNH2) (Homo sapiens, UniProt Q12809); experiment: Displacement of [3H]dofetilide from human ERG expressed in HEK293 cells at 10 uM; format: cell-based; details: HEK293 cells expressing human ERG, probe [3H]dofetilide
Chain of hERG (KCNH2) (Q12809 whole entry): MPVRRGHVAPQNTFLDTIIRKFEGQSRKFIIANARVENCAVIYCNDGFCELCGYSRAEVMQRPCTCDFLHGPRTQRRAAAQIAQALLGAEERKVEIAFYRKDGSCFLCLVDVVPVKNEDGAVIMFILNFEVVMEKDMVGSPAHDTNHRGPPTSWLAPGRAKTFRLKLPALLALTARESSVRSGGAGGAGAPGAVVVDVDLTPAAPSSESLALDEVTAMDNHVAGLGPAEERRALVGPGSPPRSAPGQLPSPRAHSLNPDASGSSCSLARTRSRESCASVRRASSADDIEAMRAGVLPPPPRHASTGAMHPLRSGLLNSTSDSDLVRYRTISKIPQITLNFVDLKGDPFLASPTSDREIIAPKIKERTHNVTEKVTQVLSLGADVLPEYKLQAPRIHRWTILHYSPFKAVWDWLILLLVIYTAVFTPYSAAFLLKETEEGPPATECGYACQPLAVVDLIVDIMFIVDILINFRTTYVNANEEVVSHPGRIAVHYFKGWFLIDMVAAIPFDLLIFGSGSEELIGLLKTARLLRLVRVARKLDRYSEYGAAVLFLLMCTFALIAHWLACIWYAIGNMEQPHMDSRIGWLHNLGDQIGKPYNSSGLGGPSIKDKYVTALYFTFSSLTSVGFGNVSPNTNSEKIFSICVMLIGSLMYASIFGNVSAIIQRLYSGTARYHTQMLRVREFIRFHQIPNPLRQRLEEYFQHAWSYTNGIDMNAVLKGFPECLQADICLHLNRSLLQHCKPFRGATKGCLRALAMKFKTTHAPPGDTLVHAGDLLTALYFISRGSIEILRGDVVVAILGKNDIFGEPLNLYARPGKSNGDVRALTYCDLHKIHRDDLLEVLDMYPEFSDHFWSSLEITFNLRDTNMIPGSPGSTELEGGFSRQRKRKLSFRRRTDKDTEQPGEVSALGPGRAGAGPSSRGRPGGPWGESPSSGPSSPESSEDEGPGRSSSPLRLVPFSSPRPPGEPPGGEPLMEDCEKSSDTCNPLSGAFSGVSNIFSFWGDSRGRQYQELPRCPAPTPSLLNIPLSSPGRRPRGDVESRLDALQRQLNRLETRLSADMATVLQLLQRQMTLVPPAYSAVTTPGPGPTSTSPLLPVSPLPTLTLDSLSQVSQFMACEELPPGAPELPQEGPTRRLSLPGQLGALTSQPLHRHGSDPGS
Outline: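 Binding of [³H]dofetilide to hERG stably expressed in HEK293 cells; reported as percent inhibition of binding.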

[7] = target: T1, 5-hydroxytryptamine receptor 3A (Homo sapiens, UniProt P46098); experiment: Displacement of [3H]LY278584 from human 5HT3 receptor expressed in HEK293 cells; format: cell-based
T1 sequence (P46098 whole entry): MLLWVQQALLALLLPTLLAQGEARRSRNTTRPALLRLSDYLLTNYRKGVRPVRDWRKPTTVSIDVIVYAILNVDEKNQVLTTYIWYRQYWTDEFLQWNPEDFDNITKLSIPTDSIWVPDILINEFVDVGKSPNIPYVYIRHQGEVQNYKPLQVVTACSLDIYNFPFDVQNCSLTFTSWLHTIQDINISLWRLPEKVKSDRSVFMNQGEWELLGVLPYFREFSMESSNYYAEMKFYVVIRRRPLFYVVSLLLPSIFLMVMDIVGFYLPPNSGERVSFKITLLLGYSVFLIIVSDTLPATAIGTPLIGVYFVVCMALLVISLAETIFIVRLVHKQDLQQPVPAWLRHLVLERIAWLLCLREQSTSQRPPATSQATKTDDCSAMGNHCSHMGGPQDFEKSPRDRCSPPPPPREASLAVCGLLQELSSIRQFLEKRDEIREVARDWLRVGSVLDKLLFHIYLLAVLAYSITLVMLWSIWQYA
Outline: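 HEK293 cells expressing human 5-HT₃; [³H]-LY278584 binding, six-point dose–response curve in triplicate, values averaged.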

[8] = Intrinsic clearance in human liver microsomes at 1 uM at pH 7.4 after 30 mins; format: ADME, Microsome
Outline: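 Pooled liver microsomes in phosphate buffer pH 7.4, 1 μM substrate; sampled at 30 min.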

[9] = Drug concentration in Sprague-Dawley rat brain at 5 mg/kg, sc after 1 hr; format: ADME, organism-based; set-up: dose 5 mg/kg, route subcutaneous; details: read-out: Drug uptake
Outline: (§1)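 Male Sprague-Dawley rats (n = 3) given 5 mg/kg s.c.; brain, plasma and CSF levels assessed 1 h post dose.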

[10] = Plasma concentration in Sprague-Dawley rat at 5 mg/kg, sc after 1 hr; format: ADME, organism-based; set-up: dose 5 mg/kg, route subcutaneous; outline: as §1
[11] = Ratio of drug level in brain to plasma in Sprague-Dawley rat at 5 mg/kg, sc after 1 hr; format: ADME, organism-based; set-up: dose 5 mg/kg, route subcutaneous
Outline: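 Male Sprague-Dawley rats (n = 3) received a single subcutaneous dose of 5 mg/kg. Brain, plasma and CSF drug levels were assessed 1 h post dose, and the brain level was expressed relative to the plasma level.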

[12] = Drug concentration in Sprague-Dawley rat CSF at 5 mg/kg, sc after 1 hr; format: ADME, organism-based, Cerebrospinal fluid; set-up: dose 5 mg/kg, route subcutaneous; details: read-out: Drug uptake; outline: as §1

Chain of Neuronal acetylcholine receptor subunit alpha-7 (Q05941 whole entry): as the sequence (Q05941 whole entry) above

Compound | Ki [1] [nM] | Activity [2] [%] | IC50 [3] [nM] | further results
O=C(Oc1ccc(F)cc1)N1CCN2CCC1CC2 | 537 | 100 | 1780 | –
C[C@@H]1CN(C(=O)Oc2ccc(Br)cc2)C[C@H](C)N1 | > 5000 | < 0.1 | – | –
Cc1ccc(OC(=O)N2CCN3CCC2CC3)cc1 | 178 | 202 | – | –
O=C(Oc1ccc(Cl)c(F)c1)N1CCN2CCC1CC2 | 86 | 110 | 6980 | IC50 [4]: 9960 nM
O=C(Oc1ccccc1Br)N1CCN2CCC1CC2 | 725 | – | – | –
O=C(Oc1cccc(F)c1)N1CCN2CCC1CC2 | 35 | 47 | 1060 | –
O=C(Oc1cccc(Br)c1)N1CCN2CCC1CC2 | 9.5 | 70 | – | –
O=C(Oc1ccc(Br)cc1)N1CCN2CCC1CC2 [SSR180711] | – | 158 | > 5000 | IC50 [4]: > 6480 nM; logD [5]: 2.1; solubility [6]: > 65 µg/mL; inhibition at 10 µM (hERG (KCNH2)): 46%; IC50 [7]: > 3160 nM; CLint scaled at 1 µM [8]: < 6.8 mL/min/kg; concentration at 1 h [9]: 5460 ng/g; concentration at 1 h [10]: 648 ng/mL; Kp at 1 h [11]: 9.1; concentration at 1 h [12]: 774 nM
C[C@@H]1CN(C(=O)Oc2ccc(Br)cc2)CCN1 | > 5000 | < 0.1 | – | –
O=C(Oc1ccc(-c2ccncc2)cc1)N1CCN2CCC1CC2 | 207 | 191 | – | –
O=C(Oc1ccccc1Cl)N1CCN2CCC1CC2 | 868 | – | – | –
O=C(Oc1ccc(Oc2ccccc2)cc1)N1CCN2CCC1CC2 | 212 | 241 | – | –
O=C(Oc1cccc(Cl)c1)N1CCN2CCC1CC2 | 32 | 77 | 3500 | –
COc1cccc(OC(=O)N2CCN3CCC2CC3)c1 | 79 | 26 | – | –
O=C(Oc1ccc(Cl)c(Cl)c1)N1CCN2CCC1CC2 | 31 | 195 | – | –
O=C(c1ccccc1)c1ccc(OC(=O)N2CCN3CCC2CC3)cc1 | 95 | 35 | – | –
O=C(c1ccccc1)c1cccc(OC(=O)N2CCN3CCC2CC3)c1 | 11 | 98 | 2610 | –
O=C(Oc1ccc(Br)c(Cl)c1)N1CCN2CCC1CC2 | 33 | 203 | 7120 | IC50 [4]: 2090 nM
O=C(Oc1ccc(Br)cc1)N1CCCN2CCC1CC2 | 383 | 27 | > 10000 | –
O=C(Oc1ccc(Br)cc1)N1CCN2CCC(CC2)C1 | 763 | – | > 10000 | –
O=C(Oc1cccc(-c2ccccc2)c1)N1CCN2CCC1CC2 | 9 | 9 | – | –

Compound | Ki [1] [nM] | Activity [2] [%] | IC50 [3] [nM] | further results
O=C(Oc1ccc(-c2ccccc2)cc1)N1CCN2CCC1CC2 | 215 | 111 | – | –
COc1ccc(OC(=O)N2CCN3CCC2CC3)cc1 | 201 | 126 | – | –
O=C(Nc1ccc(Br)cc1)N1CCN2CCC1CC2 | 328 | – | – | –
O=C(Nc1ccc(Br)cc1)OC1CN2CCC1C2 (configuration not stated) [QUINUCLIDINE CARBAMATE] | – | 90 | – | –
O=C(Oc1ccc2ccccc2c1)N1CCN2CCC1CC2 | 23 | 175 | 9880 | IC50 [4]: 4910 nM; logD [5]: 2.3; solubility [6]: > 65 µg/mL; inhibition at 10 µM (hERG (KCNH2)): 8%; IC50 [7]: > 3160 nM; CLint scaled at 1 µM [8]: 12 mL/min/kg; concentration at 1 h [9]: 5290 ng/g; concentration at 1 h [10]: 463 ng/mL; Kp at 1 h [11]: 11.6; concentration at 1 h [12]: 343 nM
O=S(=O)(c1ccc(Br)cc1)N1CCN2CCC1CC2 | > 4720 | – | – | –
O=C(OCc1ccccc1)N1CCN2CCC1CC2 | 3350 | – | – | –
O=c1c(Br)ccc2n1C[C@@H]1CNC[C@H]2C1 | – | – | – | IC50 [4]: 15.6 nM
C[C@@H]1CN(C(=O)Oc2ccc(Br)cc2)[C@@H](C)CN1 | > 5000 | – | – | –
Cc1cc(OC(=O)N2CCN3CCC2CC3)ccc1Br | 50 | 83 | 7220 | IC50 [4]: 4020 nM
O=C(Oc1cccc(Oc2ccccc2)c1)N1CCN2CCC1CC2 | 13 | 40 | – | –
O=C(Oc1ccc(-c2ccccn2)cc1)N1CCN2CCC1CC2 | 354 | 174 | – | –
O=C(Oc1ccccc1)N1CCN2CCC1CC2 | 739 | 99 | 1040 | –
Cc1cccc(OC(=O)N2CCN3CCC2CC3)c1 | 25 | 46 | – | –
CN1CCCN(C(=O)Oc2ccc(Br)cc2)CC1 | > 5710 | 10 | – | –
O=C(c1ccccc1)c1cc(OC(=O)N2CCN3CCC2CC3)ccc1Br | 16 | 201 | 2040 | IC50 [4]: 1390 nM
O=C(Cc1ccc(Br)cc1)N1CCN2CCC1CC2 | > 5000 | 1.7 | – | –
S=C(Oc1ccccc1)N1CCN2CCC1CC2 | 749 | 28 | – | –
O=C(Oc1ccc(Cl)cc1)N1CCN2CCC1CC2 | 79 | 145 | > 5000 | IC50 [4]: > 5000 nM
O=C(Oc1ccc(-c2cccnc2)cc1)N1CCN2CCC1CC2 | 203 | 189 | > 5000 | –
